Measured values taken from article PMC7614232 (Organic & biomolecular chemistry, 2022).
Where two headings read alike, the source gives them in different places.

Tests used:
[1] = biological target: T1, AMAN-2 (Golgi α-mannosidase) (Caenorhabditis elegans, UniProt Q2PJ74); assay: α-mannosidase inhibition assay with pNP-Man, AMAN-2; format: biochemical; settings: for SI^b = IC50(JBMan)/IC50(AMAN-2): selectivity index
T1 sequence (Q2PJ74 27-1145): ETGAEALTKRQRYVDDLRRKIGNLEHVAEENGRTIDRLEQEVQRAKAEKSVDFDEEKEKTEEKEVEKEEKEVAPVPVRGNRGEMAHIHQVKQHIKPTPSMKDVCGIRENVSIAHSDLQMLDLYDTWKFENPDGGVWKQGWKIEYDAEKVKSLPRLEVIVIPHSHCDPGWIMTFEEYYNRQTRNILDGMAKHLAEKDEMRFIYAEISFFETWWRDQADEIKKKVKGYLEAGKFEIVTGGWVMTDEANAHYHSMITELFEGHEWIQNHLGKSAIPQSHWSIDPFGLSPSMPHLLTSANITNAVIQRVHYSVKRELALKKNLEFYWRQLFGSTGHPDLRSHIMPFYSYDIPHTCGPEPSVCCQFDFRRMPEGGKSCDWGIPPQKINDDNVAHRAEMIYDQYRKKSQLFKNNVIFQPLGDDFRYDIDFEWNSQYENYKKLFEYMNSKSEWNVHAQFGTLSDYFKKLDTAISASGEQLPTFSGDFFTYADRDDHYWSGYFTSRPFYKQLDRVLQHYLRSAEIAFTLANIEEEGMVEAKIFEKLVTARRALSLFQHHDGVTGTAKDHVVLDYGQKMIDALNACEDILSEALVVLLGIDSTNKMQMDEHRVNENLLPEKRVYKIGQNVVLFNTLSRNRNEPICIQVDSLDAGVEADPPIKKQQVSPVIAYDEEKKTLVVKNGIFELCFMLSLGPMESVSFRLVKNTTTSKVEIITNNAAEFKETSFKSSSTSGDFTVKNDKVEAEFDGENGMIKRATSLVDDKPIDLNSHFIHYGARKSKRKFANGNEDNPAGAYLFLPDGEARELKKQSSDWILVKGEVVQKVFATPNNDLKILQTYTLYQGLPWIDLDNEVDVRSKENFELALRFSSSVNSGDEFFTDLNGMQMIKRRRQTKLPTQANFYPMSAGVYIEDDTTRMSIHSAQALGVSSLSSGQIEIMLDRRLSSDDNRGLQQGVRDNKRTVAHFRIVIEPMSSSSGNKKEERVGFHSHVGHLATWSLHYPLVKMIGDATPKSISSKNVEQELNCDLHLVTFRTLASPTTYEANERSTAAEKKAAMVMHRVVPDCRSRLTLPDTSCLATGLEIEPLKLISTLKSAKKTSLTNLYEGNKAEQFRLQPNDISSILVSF

[2] = biological target: T2, JBMan (Jack bean α-mannosidase) (Canavalia ensiformis, UniProt C0HJB3); assay: α-mannosidase inhibition assay with pNP-Man, JBMan; format: biochemical
T2 sequence (C0HJB3 1-981): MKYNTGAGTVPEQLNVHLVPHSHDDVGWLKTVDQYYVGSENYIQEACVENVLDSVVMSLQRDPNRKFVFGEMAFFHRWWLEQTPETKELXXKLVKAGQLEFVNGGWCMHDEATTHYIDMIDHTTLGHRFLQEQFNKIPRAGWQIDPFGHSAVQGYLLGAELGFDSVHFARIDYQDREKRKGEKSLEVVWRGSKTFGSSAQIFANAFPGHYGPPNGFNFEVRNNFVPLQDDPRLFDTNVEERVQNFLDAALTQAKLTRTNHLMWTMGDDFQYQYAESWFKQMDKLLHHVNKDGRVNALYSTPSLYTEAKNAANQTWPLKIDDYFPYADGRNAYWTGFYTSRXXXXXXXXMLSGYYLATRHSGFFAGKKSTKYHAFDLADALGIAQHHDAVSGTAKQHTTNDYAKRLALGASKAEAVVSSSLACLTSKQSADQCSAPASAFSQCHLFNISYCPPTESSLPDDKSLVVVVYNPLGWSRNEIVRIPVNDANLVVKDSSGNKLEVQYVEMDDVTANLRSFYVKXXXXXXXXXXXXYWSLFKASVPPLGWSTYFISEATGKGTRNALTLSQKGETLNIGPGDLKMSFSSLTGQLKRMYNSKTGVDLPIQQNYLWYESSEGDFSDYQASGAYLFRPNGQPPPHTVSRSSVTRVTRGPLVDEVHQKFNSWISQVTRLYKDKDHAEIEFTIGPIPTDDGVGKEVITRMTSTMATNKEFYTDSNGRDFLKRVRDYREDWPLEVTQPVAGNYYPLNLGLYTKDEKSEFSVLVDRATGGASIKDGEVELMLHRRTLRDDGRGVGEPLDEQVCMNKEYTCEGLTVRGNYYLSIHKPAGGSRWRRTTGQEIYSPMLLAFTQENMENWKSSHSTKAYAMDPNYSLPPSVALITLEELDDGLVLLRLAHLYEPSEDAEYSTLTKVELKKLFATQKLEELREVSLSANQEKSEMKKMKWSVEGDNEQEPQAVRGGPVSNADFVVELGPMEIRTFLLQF
Procedure, shortened: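 Commercial jack bean α-mannosidase (0.05 μg protein) in 50 mM acetate buffer, pH 5.0. Compound taken from a 50 mM DMSO solution, diluted in water, and preincubated with enzyme 5 min at rt. pNP-Man was added and the reaction ran 1-2 h at 37 °C. Stopped with 0.5 M sodium carbonate; p-nitrophenol read at 405 nm. […] Three independent experiments in duplicate.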

[3] = read-out: IC50 AMAN-2, 2 mM pNP-Man, pH 6.0
[4] = read-out: Ki AMAN-2, Dixon plots, pNP-Man 0.5-4 mM, pH 6.0
[5] = read-out: IC50 JBMan, 2 mM pNP-Man, pH 5.0
[6] = read-out: Ki JBMan, Dixon plots, pNP-Man 0.5-4 mM, pH 5.0

Row | SMILES | IC50 [1, 3] [µM] | Ki [1, 4] [µM] | SI^b = IC50(JBMan)/IC50(AMAN-2) [1] | IC50 [2, 5] [µM] | Ki [2, 6] [µM] | IC50 [1] [µM] | Ki [1] [µM] | IC50 [2] [µM] | Ki [2] [µM] | IC50 ([1]; read-out: IC50 AMAN-2, 2 mM pNP-Man, pH 6.0, listed as N-2-naphtylmethyl) [µM]
1 | Cl.N=C(N)NCc1ccc(CN2C[C@@H](O)[C@@H](O)[C@H]2CO)cc1 [Compound 9, 1,4-Dideoxy-N-4-guanidinomethylbenzyl-1,4-imino-d-lyxitol hydrochloride] | 12.5 ± 0.1 | 10.3 | 9 | 115 ± 6.7 | 52.4 | – | – | – | – | –
2 | Cl.N=C(N)CCCCCCCCCN1C[C@@H](O)[C@@H](O)[C@H]1CO [Compound 26, N-(9-amidinononyl)-1,4-dideoxy-1,4-imino-d-lyxitol hydrochloride] | – | – | 3 | – | – | 1.4 ± 0.1 | 0.78 | 4.7 ± 1.2 | 1.4 | –
3 | OC[C@@H]1[C@H](O)[C@H](O)CN1Cc1ccccc1 [Compound 4, N-Benzyl-1,4-dideoxy-1,4-imino-d-lyxitol] | – | – | 124 | – | – | 8.7 ± 0.1 | – | 1080 ± 185 | – | –
4 | OC[C@@H]1[C@H](O)[C@H](O)CN1Cc1ccc2ccccc2c1 [Compound 17, 1,4-Dideoxy-1,4-imino-N-(naphthalen-2-ylmethyl)-d-lyxitol] | 2.4 ± 0.1 | – | 812 | 1950 ± 250 | – | – | – | – | – | 7.6
5 | CCCCCCCCCCCCN1C[C@@H](O)[C@@H](O)[C@H]1CO [Compound 21, 1,4-Dideoxy-N-dodecyl-1,4-imino-d-lyxitol] | – | – | 9 | – | – | 2.3 ± 0.1 | – | 20.3 ± 4.4 | – | –
6 | OCC1C(O)C(O)CN1Cc1ccc(I)cc1 (stereo not drawn) [Compound 16, 1,4-Dideoxy-1,4-imino-N-4-iodobenzyl-d-lyxitol] | 3.5 ± 0.1 | – | 269 | 940 ± 24 | – | – | – | – | – | –
7 | OCC1C(O)C(O)CN1CCc1cccc2ccccc12 (stereo not drawn) [Compound 18, 1,4-Dideoxy-1,4-imino-N-(2-(naphthalen-1-yl)ethyl)-d-lyxitol] | 0.21 ± 0.1 | 0.15 | 86 | 18 ± 1.7 | 6.5 | – | – | – | – | –
8 | OC[C@@H]1[C@H](O)[C@H](O)CN1CC1CCOCC1 [Compound 20] | 84.3 ± 0.1 | – | 30 | 2550 ± 63 | – | – | – | – | – | –
9 | OC[C@@H]1[C@H](O)[C@H](O)CN1CC1CCCCC1 [Compound 19, N-Cyclohexylmethyl-1,4-dideoxy-1,4-imino-d-lyxitol] | – | – | 75 | – | – | 17.3 ± 0.1 | – | 1290 ± 113 | – | –
10 | Cl.N=C(N)NCCCCCCCCCCN1C[C@@H](O)[C@@H](O)[C@H]1CO [Compound 25, 1,4-Dideoxy-N-(10-guanidinodecyl)-1,4-imino-d-lyxitol hydrochloride] | – | – | 3 | – | – | 2.7 ± 0.1 | – | 8.3 ± 1.2 | – | –
